From article PMC11822521 (ACS Omega, 2025)

How the values were obtained:
VHR [1] = target: T1, VHR (Homo sapiens, UniProt P51452); assay: Michaelis–Menten kinetic assay of VHR with OMFP; type: biochemical; conditions: read-out: Michaelis–Menten constant (Km); OMFP as substrate of VHR
In short: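 Full-length human His8-VHR expressed in E. coli, fixed at 2.5 nM, with OMFP titrated. Enzyme preincubated 20 min at room temperature, then substrate added. Fluorescence (ex 485/em 535 nm) read kinetically for 10 min. Initial velocities were background-corrected against no-enzyme wells and fitted to the Michaelis–Menten equation.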

VHR [2] = target: T1, VHR; assay: VHR dose–response inhibition assay with OMFP substrate; type: biochemical
In short: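 Ten-point curves, 100 μM to 5 nM final, in triplicate, with DMSO vehicle. Human His8-VHR (2.5 nM final) in pH 6 Bis-tris buffer with DTT and Tween-20 was preincubated with compound 20 min at room temperature. Reaction started with OMFP (6 μM final) and read at ex 485/em 535 nm for 10 min. Slopes were normalized to no-enzyme and vehicle controls and fitted to a four-parameter variable-slope model.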

VHR [3] = target: T1, VHR; assay: Isothermal titration calorimetry; type: binding; conditions: dissociation constant (KD), ITC; mean of two independent experiments ± SEM
In short: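 Run at 25 °C on full-length human VHR (His8-tagged, E. coli-expressed, Ni-NTA purified). Protein was 60–285 μM in PBS with 5% DMSO in the cell. Test compound (0.3–5 mM in the same buffer) was added as 20 injections of 6 μL. Baseline came from compound injected into buffer alone. KD was the mean of two independent runs.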

T1 sequence (P51452 whole entry): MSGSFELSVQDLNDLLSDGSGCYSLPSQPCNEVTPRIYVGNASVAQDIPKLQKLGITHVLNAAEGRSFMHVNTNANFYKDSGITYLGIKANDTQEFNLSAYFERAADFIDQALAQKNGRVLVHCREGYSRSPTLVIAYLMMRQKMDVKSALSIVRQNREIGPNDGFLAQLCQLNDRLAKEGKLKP

Compound	Km (VHR [1]) [µM]	IC50 (VHR [2]) [µM]	Kd (VHR [3]) [µM]
COc1ccc2c(c1)Oc1cc(OP(=O)(O)O)ccc1C21OC(=O)c2ccccc21 (stereo not drawn) [OMFP, 3-O-methylfluorescein phosphate]	5.4		
O=P(O)(O)C(F)(F)c1cccc(-c2cccc(-c3cscn3)c2)c1 [SBP-4929, (Difluoro(3′-(thiazol-4-yl)-[1,1′-biphenyl]-3-yl)methyl)phosphonic Acid]		4.1 ± 1.8	7.6 ± 0.2
